Laboratory results published in PubChem BioAssay.
Unmarked numbers belong to inactive results. Records with an inconclusive call do not appear. Active and inactive are the calls of the source.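 The calls were made as follows, unless noted: active = RAM network inhibition above 8.4% in each of two replicates, 3 SD over the compound average; inconclusive = above 8.4% inhibition in only one replicate; inactive = 8.4% inhibition or less in each replicate.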

Experiments:
[1] = S. cerevisiae growth inhibition in permissive medium (OD615), pilot counter-assay for S. cerevisiae lifespan shortening project, permissive growth control (AID 705;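 active = growth inhibition above 25% in both replicates, a cutoff set 3 SD above the mean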); conditions: OD615, 24 h, at 10 µM, stronger effect = higher value
Outline: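 System – S. cerevisiae with engineered DeaD lifespan system · Buffer or medium – SC raffinose/galactose permissive medium · Schedule – cells pre-grown 4 h, then 24 h compound exposure, 30 °C humidified · Technique – culture turbidity as optical density at 615 nm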

[2] = S. cerevisiae growth inhibition in restrictive medium, OD615, pilot screen, restrictive growth control, yeast lifespan reduction project (AID 706;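 active = growth inhibition above a set limit, 3 SD over mean compound inhibition, in both replicates, cut at about 43% in these data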;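 also: modified DeaD lifespan yeast strain shifted to restrictive glucose medium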); conditions: OD615, 48 h, at 10 µM, stronger effect = higher value
Outline: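 Material: engineered S. cerevisiae DeaD strain / Medium: glucose-based CSMM-D restrictive medium / Compound: single dose of 10 µM compound final, 0.25% DMSO / Timing: 4 h pre-incubation, 48 h exposure at 30 °C / Technique: OD615 absorbance reading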

[3] = doxorubicin toxicity protection in MRP-1 cells – H69AR cells, CellTiter-Glo, duplicate, MRP-1 activator project, pilot screen (AID 807;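 active = viability increase at or above a cutoff of the median across tested compounds plus 3 SD, cut at about 8.5% in these data, passing the limit was not always enough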;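 also: compound pretreatment 18-22 h then 72 h combined with doxorubicin; 0% = doxorubicin alone and 100% = vehicle without doxorubicin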); conditions: H69AR viability with doxorubicin, CellTiter-Glo luminescence; at 10 µM; stronger effect = higher value
[4] = viability of HCT116 without oncogenic beta-catenin – human colon tumor cells, pilot screen (AID 823;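 active = cell viability at or below a set limit in both duplicate runs, the limit being the all-compound median minus 4 SD, cut at about 23% in these data, passing the limit was not always enough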;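 also: 0% = wells killed by 20 µM Hyamine and 100% = untreated DMSO cell wells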); conditions: HCT116 beta-catenin knockout viability, CellTiter-Glo, 60 h; at 10 µM; stronger effect = lower value
[5] = viability of PTEN-null HCT116 cells – cell-based, HCT116 clonal line, CellTiter-Glo, pilot screen (AID 824;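 active = viability at or below 27.92% in each of two runs, the all-compound median minus 4 SD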;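 also: 0% = 20 µM Hyamine control and 100% = vehicle cell control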); conditions: HCT116 PTEN-deleted viability, 60 h, at 10 µM, stronger effect = lower value
[6] = RAM pathway blockade in budding yeast – dse1pr::URA3 reporter, 5-FOA selection, pilot screen (AID 869;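 active = inhibition over a set limit, the all-compound mean plus 3 SD, in both replicate runs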;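 also: 0% = DMSO wells with no growth and 100% = 10 µM 1-NA-PP1 with full growth; RAM network block rescues cells from 5-FOA so hits raise OD615 growth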); conditions: S. cerevisiae dse1pr::URA3 5-FOA growth, OD615, 2 d; at 10 µM; stronger effect = higher value; strain carries analog-sensitive mutant Cbk1 kinase
[7] = RAM signaling pathway blockade in yeast – S. cerevisiae, Pdr1DBD-CYC8 efflux-inhibited sensitized strain, primary screen (AID 1298);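 also: 0% = DMSO untreated cells without growth and 100% = 10 µM 1-NA-PP1 full growth; higher means more yeast growth rescued from 5-FOA killing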; conditions: S. cerevisiae cbk1-as DSE1-URA3 strain, 5-FOA growth OD615, 2 d; at 50 µM; stronger effect = higher value

Compound | growth inhibition [1] [%] | growth inhibition [2] [%] | viability increase [3] [%] | viability [4] | viability [5] | inhibition [6] [%] | RAM network inhibition [7] [%]
Cc1sc(NC(=O)CCCC(=O)O)c(C#N)c1C | -0.59 | 16.8 | -1.9 | 99.4% | 99% | 1.27 | 3.31
CCSc1nnc(NC(=O)CSc2nc3c(c(=O)n2CCOC)SC(C)C3)s1 (stereo unspecified) | -5.35 | -1.1 | -2.95 | 94.1% | 94.4% | 2.09 | 7.38
O=C(Oc1c(Cl)cc(Cl)c2cccnc12)N1CCOCC1 | -1.54 | 2.49 | -2.13 | 99.7% | 95.3% | 0.74 | 0.25
Cc1cccc(NC(=O)C2CCCN2S(=O)(=O)c2cccc3cccnc23)c1 (stereo unspecified) | -13 | -6.59 | -3.17 | 85.3% | 84% | 0.065 | 1.73
CCC(=O)Nc1c2c(nn1-c1ccc(F)cc1)CS(=O)C2 (stereo unspecified) | -7.18 | 1.07 | 0.7 | 99.2% | 99.5% | 0.265 | 2.18
Cc1cc(C)n(S(=O)(=O)c2cccc(Cl)c2Cl)n1 | -2.69 | -0.205 | -1.97 | 96.8% | 93.6% | 0.73 | 2.28
COc1ccc(-c2noc(-c3cccc(OC)c3OC)n2)cc1OC | -8.92 | -10.4 | -1.07 | 102% | 94.3% | 2.87 | 2.97
CCn1cc(C2=NC(C(C)C)CO2)c2ccccc21 (stereo unspecified) | -12 | -6.49 | -2.74 | 99.2% | 95.9% | 1.54 | 2.06
CCN(CC)c1ccc(/C=N/n2c(C)cc(C)cc2=O)cc1 | 0.085 | 7.67 | -0.57 | 105% | 93% | 0.145 | 1.36
Cc1ccc(C(=O)NCc2ccco2)cc1S(=O)(=O)N1CCCCC1 | -11.6 | -5.65 | -5.21 | 82.9% | 85.5% | 3 | 6.81
CCOCCCNC(=O)c1cc2c(=O)n3cccc(C)c3nc2n1C | -19.1 | -15.2 | -5.27 | 19% (active) | 24.4% (active) | 2.11 | 2.32
CCOC(=O)N1CCN(c2nc(SC)nc3sc4c(c23)CC(C)(C)OC4)CC1 | 2.38 | -0.985 | -5.82 | 87.5% |  | 0.54 | 9.5
Cc1cc(=O)n2[nH]c(C)c(-c3ccc(Cl)cc3)c2n1 | 3.86 | -11.8 | -5.81 | 34.2% |  | 2.29 | 5.64
CC1Cc2ccccc2N1C(=O)c1ccc2snnc2c1 (stereo unspecified) | -1.7 | -9.59 | -3.96 | 95% | 96.8% | 0.79 | 6.74
Cc1oc2cc(O)ccc2c(=O)c1N1C(=O)c2ccccc2C1=O | -5.69 | 0.06 | 1.85 | 98.2% | 99.8% | 1.11 | 1.15
COc1ccc(CCNc2ncnc3nc[nH]c23)cc1OC | 0.1 | 20 | -3.11 | 82.8% | 84.7% | 0.57 | 1.46
Cc1nn(C)c(C)c1S(=O)(=O)N(CC(=O)NCCN1CCOCC1)c1ccc(C(C)C)cc1 | -13.5 | -11.8 | -1.69 | 102% | 101% | 1.83 | 2.73
CCN1C(=O)c2ccccc2S(=O)c2ccc(C(=O)N3CCCC3)cc21 (stereo unspecified) | -3.58 | 3.54 | -1.58 | 93.3% | 88.9% | 1.16 | -1.72
O=C(Nc1cccnc1)c1cc(-c2ccc(Br)cc2)on1 | -9.68 | -9.79 | 0.92 | 100% | 95.9% | 0.76 | 6.96

Compound | growth inhibition [1] [%] | growth inhibition [2] [%] | viability increase [3] [%] | viability [4] | viability [5] | inhibition [6] [%] | RAM network inhibition [7] [%]
OC1CC(c2ccco2)NC2(CCCCC2)C1 (stereo unspecified) | -4.09 | 1.06 | -1.66 | 97.2% | 94.6% | 0.39 | 2.73
c1ccc2c(c1)nc(N1CCOCC1)c1nnnn12 | -7.82 | -4.7 | -3.18 | 109% | 103% | 1.38 | 10.4
Cc1nn(-c2ccccc2)c2sc(C(=O)n3cccn3)cc12 | -10.7 | -9.12 | -3.24 | 89.8% | 92.4% | 2.99 | 8.3
Cc1cccc(C)c1NC(=O)CSc1nnc([C@@H]2CCCN2C(=O)OC(C)(C)C)o1 | -11.8 | -6.59 | -1.42 | 96.3% |  | 2.23 | 8.94
CCOc1ccc(-c2noc(CCC(=O)O)n2)cc1 | 6.08 | -3.1 | 0.28 | 102% | 95.1% | 1.56 | 0.42
COc1ccc(C(=O)OCCN2C(=O)c3ccccc3C2=O)cc1OC | 6.76 | 3.49 | -1.79 | 117% |  | 0.34 | 0.93
CCC(C)NC(=O)C1CN(S(=O)(=O)c2ccccc2)CCN1S(=O)(=O)c1ccccc1 (stereo unspecified) | 10.9 | -6.21 | -2.53 | 97.3% | 92.9% | 0.14 | 0.57
O=C(c1c(Cl)nc2sccn12)N1CCN(c2cccc(Cl)c2)CC1 | 0.85 | 18.6 | -4.96 | 13.8% (active) | 17.8% (active) | 0.91 | 5.21
CN(CC(=O)NC1CCCc2ccccc21)S(=O)(=O)c1ccc2c(c1)c(=O)n(C)c(=O)n2C (stereo unspecified) | -9.17 | -10.7 | -3.54 | 95.3% | 94% | 2.24 | 1.42
Cc1ccc(N2CC(C(=O)Nc3cccc(F)c3)CC2=O)cc1 (stereo unspecified) | -13.3 | -5.71 | 0.09 | 90.6% | 103% | -0.185 | 8.04
COc1ccc(CC(=O)Nc2cc(C)c3c(=O)oc4ccccc4c3n2)cc1 | -2.25 | 1.88 | -4.14 | 75.3% |  | 4.06 | 7.11
Cc1cccc(NC(=O)C2CCN(S(=O)(=O)c3cccc4cccnc34)CC2)n1 | -2.91 | 4.94 | -3.03 | 87.2% | 84.7% | 1.35 | 1.44
O=C(Cn1c(=O)sc2ccccc21)Nc1ccc2c(c1)OCCO2 | -22.9 | -7.4 | -4.54 | 93.9% |  | 1.6 | 6.6
CC1CCCCN1Cc1nc2c(c(=O)n(C)c(=O)n2C)n1Cc1c(F)cccc1Cl (stereo unspecified) | 1.95 | -6.45 | -3.05 | 78.6% | 79.2% | 1.46 | 0.66
COc1ccc(-n2c(Cn3c(=O)sc4ccccc43)nnc2SCC(=O)N2CCCCC2)cc1 | 3.02 | 19.9 | -0.89 | 99.6% | 96.5% | 0.19 | 6.13
CCC(=O)c1cc(F)c(N2CCN(S(=O)(=O)c3ccccc3)CC2)cc1C | -21.4 | 0.885 | 0.77 | 59.2% |  | 0.65 | 1.67
O=C1CC(c2cccs2)CC(O)=C1C=NCCN1CCNCC1 (stereo unspecified) | -11.8 | -6.3 | -0.54 | 98.9% | 97.2% | 0.995 | -0.42
COc1ccc(NC(=O)c2cncc(Br)c2)c(S(=O)(=O)N2CCOCC2)c1 | -1.69 | 7.98 | -5.06 | 98.3% |  | 2.21 | 4.58
